The values that follow come from ChEMBL document CHEMBL4017520, “Discovery, Structure-Activity Relationship, and Antiparkinsonian Effect of a Potent and Brain-Penetrant Chemical Series of Positive Allosteric Modulators of Metabotropic Glutamate Receptor 4” (J Med Chem, 2017).

Active and inactive are the calls of the source. The calls are words filed in the database; no cut-off is given here.

In data set [1] the target is Glycogen synthase kinase-3 beta (Homo sapiens) (UniProt P49841). The data set can be described thus: Inhibition of GSK3beta (unknown origin) at 10 uM.
Data set [2] can be described thus: Plasma concentration in Sprague-Dawley rat at 30 mg/kg, ip after 60 mins. The class given is ADME, organism-based. In outline: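 Rats dosed 30 mg/kg ip; plasma sampled over time, brain measured at 30 and 60 min; brain/plasma ratio averaged over 30 and 60 min.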
The nature of data set [3]: Volume of distribution in Sprague-Dawley rat at 1 mg/kg, iv administered as single dose by LC-MS/MS analysis. The class given is ADME, organism-based. The conditions noted are these: in vivo. In outline: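 Single intravenous dose: rats 1 mg/kg, mice 2 mg/kg. Plasma concentration–time data yielded Cmax, t1/2, AUC0−∞, plasma clearance and volume of distribution. Values are mean ±SEM of 3 animals.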

A word on the Vd: it is the apparent volume that relates the amount in the body to the concentration in plasma or blood.

Glycogen synthase kinase-3 beta (Homo sapiens), sequence (P49841 whole entry, looked up): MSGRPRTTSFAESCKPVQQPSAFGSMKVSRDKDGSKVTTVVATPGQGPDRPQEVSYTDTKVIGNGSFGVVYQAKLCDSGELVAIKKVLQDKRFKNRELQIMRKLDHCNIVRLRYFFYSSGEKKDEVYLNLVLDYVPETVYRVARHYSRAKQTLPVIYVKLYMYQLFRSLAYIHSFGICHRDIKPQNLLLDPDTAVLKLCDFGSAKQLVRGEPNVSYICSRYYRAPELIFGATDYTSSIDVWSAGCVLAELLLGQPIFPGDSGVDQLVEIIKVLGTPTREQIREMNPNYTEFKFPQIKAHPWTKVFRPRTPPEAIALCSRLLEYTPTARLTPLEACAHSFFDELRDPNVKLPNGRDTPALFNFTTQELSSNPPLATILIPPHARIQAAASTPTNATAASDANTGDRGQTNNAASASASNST

Turning to `O/N=c1\cc(-c2cc3cccn3cn2)oc2ccc(OCCN3CCOCC3)cc12` [listing 1 of 2 here], the inhibition result in data set [1] is “inactive”. Consider `O/N=c1\cc(-c2cc3cccn3cn2)oc2ccc(OCCN3CCOCC3)cc12` [listing 2 of 2 here], for which the concentration at 1 h in data set [2] turned out to be 3560 ng/mL. Also, in data set [3], the Vd came out at 6.5 L/kg.
